{"source": "paper PMC4415995", "about": "(Advances in Therapy, 2015)", "key": {"[1]": {"system": "Japanese patients with T2DM", "assay": "Clinical laboratory tests and vital signs, 7-day once-daily dosing", "format": "in vivo, human", "in_short": "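Randomized, single-blind, placebo-controlled, parallel-group study in Japanese T2DM outpatients (HbA1c 6.9–10.5%, FPG ≥126 mg/dL, stable diet 4 weeks, age 20–74 y). Test compound 0.5, 1, 2.5 or 5 mg or placebo was given orally once daily for 7 days before breakfast. Safety set was all dosed patients. AEs were coded in MedDRA 12.1 and graded mild/moderate/severe, with drug relation judged by the investigator. Labs, vital signs, body weight and ECG were also recorded.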"}, "[2]": {"system": "Japanese patients with T2DM", "assay": "Urinary glucose excretion", "format": "in vivo, human", "in_short": "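Dosing was once daily, 0.5–5 mg or placebo, before a standardized ~600 kcal breakfast. Read-outs were 24-h cumulative UGE, total UGE and per-interval UGE rate, plus change from Day −1. LS mean difference vs placebo with 95% CI.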"}}, "note": "Marks after values point to notes of the source that are not given here."}
{"smiles": "CCOc1ccc(Cc2cc([C@@H]3S[C@H](CO)[C@@H](O)[C@H](O)[C@H]3O)c(OC)cc2C)cc1", "note": "[Luseogliflozin, (1S)-1,5-anhydro-1-[5-(4-ethoxybenzyl)-2-methoxy-4-methylphenyl]-1-thio-D-glucitol]", "values": [{"measurement": "DBP, change from baseline", "setting": "[1]; 2.5 mg OD, Day 7", "result": "−6.1 ± 5.6", "unit": "mmHg"}, {"measurement": "Hematocrit, change from baseline", "setting": "[1]; 2.5 mg OD, Day 7", "result": "−2.89 ± 1.81", "unit": "%"}, {"measurement": "SBP, change from baseline", "setting": "[1]; 2.5 mg OD, Day 7", "result": "−8.8 ± 10.9", "unit": "mmHg"}, {"measurement": "Serum calcium, change from baseline", "setting": "[1]; 2.5 mg OD, Day 7", "result": "-0.40 ± 0.27", "unit": "mg/dL"}, {"measurement": "Serum phosphorus, change from baseline", "setting": "[1]; 2.5 mg OD, Day 7", "result": "0.38 ± 0.29", "unit": "mg/dL"}, {"measurement": "Urinary NAG, change from baseline", "setting": "[1]; 2.5 mg OD, Day 7", "result": "−0.08 ± 1.26", "unit": "U/L"}, {"measurement": "Urinary calcium, change from baseline", "setting": "[1]; 2.5 mg OD, Day 7", "result": "0.00 ± 0.05", "unit": "g/day"}, {"measurement": "Urinary phosphorus, change from baseline", "setting": "[1]; 2.5 mg OD, Day 7", "result": "-0.03 ± 0.17", "unit": "g/day"}, {"measurement": "Urinary type IV collagen, change from baseline", "setting": "[1]; 2.5 mg OD, Day 7", "result": "0.21 ± 1.85", "unit": "μg/g creatinine"}, {"measurement": "Urinary uric acid, change from baseline", "setting": "[1]; 2.5 mg OD, Day 7", "result": "-0.06 ± 0.07", "unit": "g/day"}, {"measurement": "Urinary β2-microglobulin, change from baseline", "setting": "[1]; 2.5 mg OD, Day 7", "result": "5.5 ± 44.0", "unit": "µg/L"}, {"measurement": "Cystatin C, change from baseline", "setting": "[1]; 5 mg OD, Day 1", "result": "0.028 ± 0.042", "unit": "mg/L"}, {"measurement": "DBP, change from baseline", "setting": "[1]; 5 mg OD, Day 1", "result": "0.6 ± 6.0", "unit": "mmHg"}, {"measurement": "Hematocrit, change from baseline", "setting": "[1]; 5 mg OD, Day 1", "result": "−0.54 ± 0.85", "unit": "%"}, {"measurement": "SBP, change from baseline", "setting": "[1]; 5 mg OD, Day 1", "result": "−1.3 ± 12.5", "unit": "mmHg"}, {"measurement": "Serum calcium, change from baseline", "setting": "[1]; 5 mg OD, Day 1", "result": "-0.10 ± 0.20", "unit": "mg/dL"}, {"measurement": "Serum phosphorus, change from baseline", "setting": "[1]; 5 mg OD, Day 1", "result": "1.08 ± 0.37", "unit": "mg/dL"}, {"measurement": "Urinary NAG, change from baseline", "setting": "[1]; 5 mg OD, Day 1", "result": "−0.81 ± 1.01", "unit": "U/L"}, {"measurement": "Urinary calcium, change from baseline", "setting": "[1]; 5 mg OD, Day 1", "result": "-0.01 ± 0.04", "unit": "g/day"}, {"measurement": "Urinary phosphorus, change from baseline", "setting": "[1]; 5 mg OD, Day 1", "result": "-0.24 ± 0.11", "unit": "g/day"}, {"measurement": "Urinary type IV collagen, change from baseline", "setting": "[1]; 5 mg OD, Day 1", "result": "0.11 ± 0.97", "unit": "μg/g creatinine"}, {"measurement": "Urinary uric acid, change from baseline", "setting": "[1]; 5 mg OD, Day 1", "result": "0.08 ± 0.12", "unit": "g/day"}, {"measurement": "Urinary β2-microglobulin, change from baseline", "setting": "[1]; 5 mg OD, Day 1", "result": "-1.3 ± 13.5", "unit": "µg/L"}, {"measurement": "Cystatin C, change from baseline", "setting": "[1]; 5 mg OD, Day 7", "result": "-0.027 ± 0.065", "unit": "mg/L"}, {"measurement": "DBP, change from baseline", "setting": "[1]; 5 mg OD, Day 7", "result": "−3.1 ± 6.0", "unit": "mmHg"}, {"measurement": "Hematocrit, change from baseline", "setting": "[1]; 5 mg OD, Day 7", "result": "−1.66 ± 1.99", "unit": "%"}, {"measurement": "SBP, change from baseline", "setting": "[1]; 5 mg OD, Day 7", "result": "−11.3 ± 11.8", "unit": "mmHg"}, {"measurement": "Serum calcium, change from baseline", "setting": "[1]; 5 mg OD, Day 7", "result": "-0.16 ± 0.45", "unit": "mg/dL"}, {"measurement": "Serum phosphorus, change from baseline", "setting": "[1]; 5 mg OD, Day 7", "result": "0.42 ± 0.39", "unit": "mg/dL"}, {"measurement": "Urinary NAG, change from baseline", "setting": "[1]; 5 mg OD, Day 7", "result": "−0.11 ± 1.18", "unit": "U/L"}, {"measurement": "Urinary calcium, change from baseline", "setting": "[1]; 5 mg OD, Day 7", "result": "-0.03 ± 0.05", "unit": "g/day"}, {"measurement": "Urinary phosphorus, change from baseline", "setting": "[1]; 5 mg OD, Day 7", "result": "-0.01 ± 0.14", "unit": "g/day"}, {"measurement": "Urinary type IV collagen, change from baseline", "setting": "[1]; 5 mg OD, Day 7", "result": "0.31 ± 1.26", "unit": "μg/g creatinine"}, {"measurement": "Urinary uric acid, change from baseline", "setting": "[1]; 5 mg OD, Day 7", "result": "0.01 ± 0.10", "unit": "g/day"}, {"measurement": "Urinary β2-microglobulin, change from baseline", "setting": "[1]; 5 mg OD, Day 7", "result": "1.4 ± 20.3", "unit": "µg/L"}, {"measurement": "UGE0–24h", "setting": "[2]; 0.5 mg OD, Day 1", "result": "81.5 ± 33.2", "unit": "g"}, {"measurement": "UGE0–24h LS mean difference vs placebo (95% CI)", "setting": "[2]; 0.5 mg OD, Day 1", "result": "46.4 (32.9, 60.0)* g"}, {"measurement": "Least-squares mean difference in 24-h UGE vs placebo", "setting": "[2]; 0.5 mg OD, Day 7", "result": 49.2, "unit": "g/day"}, {"measurement": "UGE0–24h", "setting": "[2]; 0.5 mg OD, Day 7", "result": "81.7 ± 30.1", "unit": "g"}, {"measurement": "UGE0–24h LS mean difference vs placebo (95% CI)", "setting": "[2]; 0.5 mg OD, Day 7", "result": "49.2 (27.9, 70.5)* g"}, {"measurement": "UGE0–24h LS mean difference vs placebo (95% CI)", "setting": "[2]; 0.5 mg OD, Day 7, listed as luseogliflozin", "result": 49.2, "unit": "g"}, {"measurement": "UGE0–24h", "setting": "[2]; 1 mg OD, Day 1", "result": "75.1 ± 23.3", "unit": "g"}, {"measurement": "UGE0–24h LS mean difference vs placebo (95% CI)", "setting": "[2]; 1 mg OD, Day 1", "result": "58.9 (45.7, 72.1)* g"}, {"measurement": "Least-squares mean difference in 24-h UGE vs placebo", "setting": "[2]; 1 mg OD, Day 7", "result": 66.5, "unit": "g/day"}, {"measurement": "UGE0–24h", "setting": "[2]; 1 mg OD, Day 7", "result": "85.3 ± 18.8", "unit": "g"}, {"measurement": "UGE0–24h LS mean difference vs placebo (95% CI)", "setting": "[2]; 1 mg OD, Day 7", "result": "66.5 (45.8, 87.1)* g"}, {"measurement": "UGE0–24h LS mean difference vs placebo (95% CI)", "setting": "[2]; 1 mg OD, Day 7, listed as luseogliflozin", "result": 66.5, "unit": "g"}, {"measurement": "UGE0–24h", "setting": "[2]; 2.5 mg OD, Day 1", "result": "139 ± 31.1", "unit": "g"}, {"measurement": "UGE0–24h LS mean difference vs placebo (95% CI)", "setting": "[2]; 2.5 mg OD, Day 1", "result": "91.7 (78.1, 105)* g"}, {"measurement": "Least-squares mean difference in 24-h UGE vs placebo", "setting": "[2]; 2.5 mg OD, Day 7", "result": 89.4, "unit": "g/day"}, {"measurement": "UGE0–24h", "setting": "[2]; 2.5 mg OD, Day 7", "result": "131 ± 29.9", "unit": "g"}, {"measurement": "UGE0–24h LS mean difference vs placebo (95% CI)", "setting": "[2]; 2.5 mg OD, Day 7", "result": "89.4 (68.2, 111)* g"}, {"measurement": "UGE0–24h LS mean difference vs placebo (95% CI)", "setting": "[2]; 2.5 mg OD, Day 7, listed as luseogliflozin", "result": 89.4, "unit": "g"}, {"measurement": "energy loss equivalent to the increase in UGE", "setting": "[2]; 5 mg OD", "result": "approximately 400 kcal"}, {"measurement": "increase in UGE", "setting": "[2]; 5 mg OD", "result": "about 100 g glucose/day"}, {"measurement": "UGE0–24h", "setting": "[2]; 5 mg OD, Day 1", "result": "116 ± 29.0", "unit": "g"}, {"measurement": "UGE0–24h LS mean difference vs placebo (95% CI)", "setting": "[2]; 5 mg OD, Day 1", "result": "101 (87.6, 114)* g"}, {"measurement": "Least-squares mean difference in 24-h UGE vs placebo", "setting": "[2]; 5 mg OD, Day 7", "result": 101, "unit": "g/day"}, {"measurement": "UGE0–24h", "setting": "[2]; 5 mg OD, Day 7", "result": "120 ± 33.1", "unit": "g"}, {"measurement": "UGE0–24h LS mean difference vs placebo (95% CI)", "setting": "[2]; 5 mg OD, Day 7", "result": "101 (80.7, 122)* g"}, {"measurement": "UGE0–24h LS mean difference vs placebo (95% CI)", "setting": "[2]; 5 mg OD, Day 7, listed as luseogliflozin", "result": 101, "unit": "g"}, {"measurement": "time for UGE to return toward the baseline value after treatment discontinuation", "setting": "[2]; each dose group", "result": "1 to 3", "unit": "days"}]}
